Data on 33 molecules can be found in ChEMBL document CHEMBL1153925, “Synthesis, characterization and biological activity of ring-substituted 6-benzylamino-9-tetrahydropyran-2-yl and 9-tetrahydrofuran-2-ylpurine derivatives” (Bioorg Med Chem, 2009).

Where only a bound is given, the exact number is not on record here.

For one assay, the system named is BJ. The experiment in a line: Cytotoxicity against human BJ cells after 72 hrs by MTT assay. The assay is classed as ADME, cell-based. In general terms: Formazan colour is commonly taken as a measure of viable cells.
The next assay has as its system MCF7. The experiment in a line: Cytotoxicity against human MCF7 cells after 72 hrs by Calcein AM assay. The assay is classed as ADME, cell-based. The note with it: MCF7, 72 h.
The test system of the next assay is Amaranthus. The experiment in a line: Cytokinin activity in cotyledons assessed as dark induction of betacyanin synthesis at 100 uM relative to 6-benzylaminopurine. The assay is classed as functional.
The next assay relates to Triticum aestivum. The experiment in a line: Cytokinin activity in wheat leaf assessed as stimulation of retention of chlorophyll in excised leaves at 0.1 mM relative to 6-benzylaminopurine. The assay is classed as functional.
A further assay has as its system K562. The experiment in a line: Cytotoxicity against human K562 cells after 72 hrs by Calcein AM assay. The class given is ADME, cell-based. As to conditions: K562, 72 h.
Assay [1] deals with Nicotiana tabacum. The experiment in a line: Cytokinin activity in tobacco callus assessed as stimulation of callus growth at 100 uM relative to 6-benzylaminopurine. The class given is functional. The essentials: (§1)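 Compounds dissolved in DMSO, diluted with water to 5 × 10^-2 M stock, then diluted in medium to 10^-8 to 10^-4 M. Final DMSO ≤0.2%; solvent control 0.2% DMSO. Readout was cytokinin-dependent tobacco callus growth. Activity is expressed relative to 10^-6 M BAP (=100%) at each compound's optimal concentration. Five replicates per concentration; whole test run at least twice.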

The subject of assay [2] is Nicotiana tabacum. The experiment in a line: Cytokinin activity in tobacco callus assessed as stimulation of callus growth at 1 uM relative to 6-benzylaminopurine. The class given is functional.
Assay [3] relates to Nicotiana tabacum. The experiment in a line: Cytokinin activity in tobacco callus assessed as stimulation of callus growth at 10 uM relative to 6-benzylaminopurine. The assay is classed as functional. The essentials:
as §1

A word on the IC50: it is the point on the concentration scale where inhibition reaches its midpoint. For `COc1cccc(OC)c1CNc1ncnc2c1ncn2C1CCCCO1` (stereo not given), the concentration for half-maximal inhibition (IC50) with BJ is above 100 µM; with MCF7 it was above 100 µM; in the assay on K562, 10.3 µM. Besides, the figures for the Activity in the assay on Amaranthus, in the assay on Triticum aestivum and in the assay with Nicotiana tabacum [1] were 13%, 14% and 57%, respectively.

Regarding `COc1ccccc1CNc1ncnc2c1ncn2C1CCCCO1` (stereo not given), the IC50 in the assay with BJ is above 100 µM; in the assay with MCF7 it was above 100 µM; in the assay on K562, 97 µM. Besides, the Activity with Amaranthus is on record as 84%; with Nicotiana tabacum [2] it was 93%; with Triticum aestivum it was 104%.

With `COc1ccc(CNc2ncnc3c2ncn3C2CCCCO2)c(OC)c1` (stereo not given), the IC50 in the assay on BJ, with MCF7 and in the assay with K562 was above 25 µM in each case. In addition, the results for the Activity in the assay with Amaranthus and in the assay on Triticum aestivum were 9% and 25%, respectively.

Take `COc1ccc(OC)c(CNc2ncnc3c2ncn3C2CCCCO2)c1` (stereo not given): the 50% inhibitory concentration (IC50) with BJ is above 100 µM; in the assay on MCF7, 25.4 µM; in the assay with K562, 16.5 µM. Further, the Activity came out at 28% in the assay with Amaranthus, 42% in the assay on Nicotiana tabacum [3] and 19% with Triticum aestivum.

In the case of `c1ccc(CNc2ncnc3c2ncn3C2CCCCO2)cc1` (stereo not given), the concentration for half-maximal inhibition (IC50) in the assay with BJ, in the assay on MCF7 and with K562 was above 100 µM throughout. Also, the values for the Activity in the assay on Amaranthus, in the assay with Nicotiana tabacum [2] and with Triticum aestivum were 114%, 102% and 104%, respectively.

Regarding `Oc1ccc(CNc2ncnc3c2ncn3C2CCCCO2)cc1` (stereo not given), the half-inhibitory concentration (IC50) in the assay on BJ, in the assay with MCF7 and in the assay on K562 was above 100 µM throughout. Also, the Activity with Amaranthus was 34%; in the assay with Nicotiana tabacum [3], 20%; in the assay with Triticum aestivum, 4%.

`COc1cccc(CNc2ncnc3c2ncn3C2CCCCO2)c1` (stereo not given): the results for the IC50 in the assay on BJ, with MCF7 and with K562 were above 100 µM, 97 µM and 61 µM, respectively. Also, the Activity in the assay on Amaranthus stood at 76%; in the assay with Nicotiana tabacum [2] it was 90%; with Triticum aestivum, 72%.

As for `COc1cccc(CNc2ncnc3c2ncn3C2CCCCO2)c1O` (stereo not given), the 50% inhibitory concentration (IC50) in the assay on BJ, in the assay with MCF7 and in the assay on K562 was above 100 µM throughout. For the same molecule, the Activity is reported as 18% in the assay with Amaranthus and 12% with Nicotiana tabacum [1].

For the molecule `COc1cc(OC)c(OC)cc1CNc1ncnc2c1ncn2C1CCCCO1` (stereo not given), the IC50 with BJ, in the assay on MCF7 and in the assay on K562 was above 100 µM throughout. In addition, the Activity with Amaranthus stood at 3%; with Nicotiana tabacum [1], 11%.

`COc1cc(CNc2ncnc3c2ncn3C2CCCO2)cc(OC)c1` (stereo not given): the 50% inhibitory concentration (IC50) with BJ, in the assay on MCF7 and in the assay with K562 was above 100 µM throughout. Also, the Activity is 18% with Amaranthus, 8% in the assay on Triticum aestivum and 14% with Nicotiana tabacum [1].

Regarding `COc1cc(CNc2ncnc3c2ncn3C2CCCO2)ccc1O` (stereo not given), the 50% inhibitory concentration (IC50) in the assay on BJ, in the assay with MCF7 and in the assay on K562 was above 100 µM throughout. Moreover, the Activity in the assay on Amaranthus stood at 17%; in the assay on Triticum aestivum, 4%; with Nicotiana tabacum [1], 13%.

Turning to `COc1ccc(CNc2ncnc3c2ncn3C2CCCO2)c(OC)c1OC` (stereo not given), the concentration for half-maximal inhibition (IC50) in the assay on BJ, in the assay on MCF7 and in the assay with K562 was above 100 µM each time. For the same molecule, the Activity with Amaranthus is recorded as 15%; in the assay on Triticum aestivum, 9%; in the assay on Nicotiana tabacum [1], 7%.

As for `COc1ccc(OC)c(CNc2ncnc3c2ncn3C2CCCO2)c1` (stereo not given), the IC50 with BJ, with MCF7 and with K562 was above 50 µM throughout. Moreover, the results for the Activity in the assay on Amaranthus, in the assay on Nicotiana tabacum [3] and in the assay with Triticum aestivum were 41%, 61% and 41%, respectively.

In the case of `COc1cc(OC)c(OC)cc1CNc1ncnc2c1ncn2C1CCCO1` (stereo not given), the concentration for half-maximal inhibition (IC50) in the assay with BJ, in the assay with MCF7 and in the assay with K562 was above 100 µM in each case. The Activity with Amaranthus stood at 14%; in the assay on Triticum aestivum, 9%; in the assay on Nicotiana tabacum [1], 14%.

In the case of `COc1cc(CNc2ncnc3c2ncn3C2CCCO2)cc(OC)c1OC` (stereo not given), the IC50 with BJ, in the assay with MCF7 and in the assay on K562 was above 100 µM each time. Besides, the Activity was 17% in the assay on Amaranthus, 10% in the assay on Triticum aestivum and 4% in the assay on Nicotiana tabacum [1].

Regarding `COc1cc(CNc2ncnc3c2ncn3C2CCCCO2)cc(OC)c1` (stereo not given), the IC50 with BJ, in the assay with MCF7 and with K562 was above 100 µM in each case. The figures for the Activity with Amaranthus and with Triticum aestivum were 9% and 7%, respectively.

Regarding `Oc1cccc(CNc2ncnc3c2ncn3C2CCCCO2)c1O` (stereo not given), the IC50 in the assay with BJ was 63.3 µM; in the assay with MCF7, above 100 µM; with K562, 92 µM. In addition, the Activity in the assay with Amaranthus worked out at 8%; with Nicotiana tabacum [1], 3.2%.

For the molecule `Oc1cc(O)cc(CNc2ncnc3c2ncn3C2CCCCO2)c1` (stereo not given), the IC50 in the assay on BJ, with MCF7 and in the assay on K562 was above 100 µM each time. In addition, the results for the Activity in the assay with Amaranthus, with Nicotiana tabacum [3] and with Triticum aestivum were 33%, 36% and 15%, respectively.

Take `COc1cc(CNc2ncnc3c2ncn3C2CCCCO2)cc(OC)c1OC` (stereo not given): the IC50 in the assay with BJ, with MCF7 and with K562 was above 100 µM throughout. Also, the Activity was 19% with Amaranthus, 7% in the assay with Triticum aestivum and 17% in the assay on Nicotiana tabacum [1].

`c1ccc(CNc2ncnc3c2ncn3C2CCCO2)cc1` (stereo not given): the half-maximal inhibitory concentration (IC50) with BJ, in the assay on MCF7 and in the assay with K562 was above 100 µM throughout. Also, the Activity is given as 109% in the assay with Amaranthus, 95% in the assay with Nicotiana tabacum [2] and 107% in the assay with Triticum aestivum.

As to `Oc1ccc(CNc2ncnc3c2ncn3C2CCCO2)cc1` (stereo not given), the IC50 in the assay with BJ, with MCF7 and in the assay on K562 was above 100 µM in each case. Also, the Activity with Amaranthus amounted to 10%; in the assay with Nicotiana tabacum [3] it was 19%; in the assay on Triticum aestivum, 8%.

As for `COc1ccccc1CNc1ncnc2c1ncn2C1CCCO1` (stereo not given), the half-maximal inhibitory concentration (IC50) with BJ, in the assay on MCF7 and in the assay on K562 was above 100 µM throughout. Moreover, the Activity in the assay on Amaranthus was found to be 107%; in the assay with Nicotiana tabacum [3] it was 91%; in the assay on Triticum aestivum, 72%.

For the molecule `COc1cccc(CNc2ncnc3c2ncn3C2CCCO2)c1` (stereo not given), the IC50 with BJ, in the assay with MCF7 and in the assay on K562 was above 100 µM each time. The Activity with Amaranthus was found to be 123%; in the assay on Nicotiana tabacum [2], 96%; in the assay on Triticum aestivum, 82%.

Take `COc1ccc(CNc2ncnc3c2ncn3C2CCCO2)cc1` (stereo not given): the IC50 with BJ, in the assay with MCF7 and in the assay with K562 was above 100 µM each time. Also, the values for the Activity with Amaranthus, in the assay on Nicotiana tabacum [2] and with Triticum aestivum were 25%, 7% and 16%, respectively.

For the molecule `COc1ccc(CNc2ncnc3c2ncn3C2CCCO2)cc1OC` (stereo not given), the IC50 in the assay with BJ, in the assay on MCF7 and in the assay on K562 was above 100 µM throughout. Further, the Activity with Amaranthus came out at 5%; with Nicotiana tabacum [2], 3%; with Triticum aestivum, 7%.

Consider `COc1cc(CNc2ncnc3c2ncn3C2CCCCO2)ccc1O` (stereo not given), for which the concentration for half-maximal inhibition (IC50) in the assay with BJ, with MCF7 and with K562 was above 100 µM in each case. Besides, the figures for the Activity with Amaranthus, with Triticum aestivum and in the assay on Nicotiana tabacum [1] were 26%, 7% and 8.7%, respectively.

On to `COc1cc(OC)c(CNc2ncnc3c2ncn3C2CCCCO2)c(OC)c1` (stereo not given), for which the concentration for half-maximal inhibition (IC50) with BJ, in the assay on MCF7 and in the assay on K562 was above 50 µM throughout. The Activity was determined as 14% with Amaranthus, 3% in the assay with Triticum aestivum and 2% in the assay on Nicotiana tabacum [1].

As for `COc1ccc(CNc2ncnc3c2ncn3C2CCCCO2)cc1OC` (stereo not given), the IC50 with BJ, in the assay with MCF7 and in the assay on K562 was above 100 µM each time. In addition, the Activity in the assay on Amaranthus and in the assay with Triticum aestivum was 8% in each case.

`COc1ccc(CNc2ncnc3c2ncn3C2CCCCO2)c(OC)c1OC` (stereo not given): the 50% inhibitory concentration (IC50) in the assay with BJ, with MCF7 and in the assay on K562 was above 37.5 µM in each case. For the same molecule, the figures for the Activity in the assay with Amaranthus and with Triticum aestivum were 4% and 7%, respectively.

Regarding `Oc1ccccc1CNc1ncnc2c1ncn2C1CCCO1` (stereo not given), the 50% inhibitory concentration (IC50) with BJ, with MCF7 and with K562 was above 100 µM throughout. The figures for the Activity with Amaranthus, in the assay with Triticum aestivum and in the assay on Nicotiana tabacum [1] were 41%, 25% and 58%, respectively.

On to `Oc1ccccc1CNc1ncnc2c1ncn2C1CCCCO1` (stereo not given), for which the IC50 with BJ, in the assay with MCF7 and with K562 was above 100 µM in each case. In addition, the Activity is given as 46% with Amaranthus, 37% in the assay with Nicotiana tabacum [3] and 31% in the assay with Triticum aestivum.

For the molecule `COc1ccc(CNc2ncnc3c2ncn3C2CCCCO2)cc1` (stereo not given), the IC50 with BJ, in the assay with MCF7 and in the assay on K562 was above 100 µM each time. Also, the Activity in the assay on Amaranthus worked out at 18%; in the assay on Nicotiana tabacum [2], 10%.

As to `COc1ccc(CNc2ncnc3c2ncn3C2CCCO2)c(OC)c1` (stereo not given), the IC50 in the assay with BJ, in the assay on MCF7 and in the assay on K562 was above 100 µM each time. Moreover, the Activity with Amaranthus stood at 14%; with Nicotiana tabacum [2], 3%; in the assay with Triticum aestivum, 18%.
